Measurements from paper PMC4856055 (Journal of medicinal chemistry, 2015).
Several values for one entry are separate records, joined by “and”; a condition that tells them apart may be missing. Equal entries are not always repeated. Where two headings read alike, the source gives them in different places.

Experiments:
[1] = tested on: PSMA+ PC3 PIP and PSMA– PC3 flu tumor xenografts; experiment: Small animal PET or PET/CT imaging of tumor bearing mice; assay type: in vivo
[2] = tested on: PSMA+ PC3 PIP and PSMA– PC3 flu xenografts; assay type: in vivo, mice; settings: for PIP:blood ratio / PIP:flu ratio / PIP:kidney ratio / PIP:muscle ratio / biodistribution, PC-3 PIP tumor / biodistribution, PC-3 flu tumor / biodistribution, bladder / biodistribution, blood / biodistribution, bone / biodistribution, fat / biodistribution, heart / biodistribution, kidney / biodistribution, large intestine / biodistribution, liver / biodistribution, lung / biodistribution, muscle / biodistribution, pancreas / biodistribution, small intestine / biodistribution, spleen / biodistribution, stomach: tumor bearing mice
PSMA = PSMA (Homo sapiens, UniProt Q04609); experiment: PSMA inhibitory activity, fluorescence-based Amplex red glutamic acid; assay type: biochemical; settings: for Ki: LNCaP cell lysates, 4 µM NAAG, Cheng-Prusoff conversion
Outline: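 LNCaP cell lysate was incubated with the test compound and NAAG substrate for 120 min. Glutamate released by NAAG hydrolysis was detected by a further 60 min incubation with Amplex red glutamic acid working solution, then fluorescence was read at excitation 490 nm and emission 642 nm. IC50 was taken from semilog inhibition curves and converted to Ki by Cheng-Prusoff. Assays were run in triplicate.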

Chain of PSMA (Q04609 whole entry): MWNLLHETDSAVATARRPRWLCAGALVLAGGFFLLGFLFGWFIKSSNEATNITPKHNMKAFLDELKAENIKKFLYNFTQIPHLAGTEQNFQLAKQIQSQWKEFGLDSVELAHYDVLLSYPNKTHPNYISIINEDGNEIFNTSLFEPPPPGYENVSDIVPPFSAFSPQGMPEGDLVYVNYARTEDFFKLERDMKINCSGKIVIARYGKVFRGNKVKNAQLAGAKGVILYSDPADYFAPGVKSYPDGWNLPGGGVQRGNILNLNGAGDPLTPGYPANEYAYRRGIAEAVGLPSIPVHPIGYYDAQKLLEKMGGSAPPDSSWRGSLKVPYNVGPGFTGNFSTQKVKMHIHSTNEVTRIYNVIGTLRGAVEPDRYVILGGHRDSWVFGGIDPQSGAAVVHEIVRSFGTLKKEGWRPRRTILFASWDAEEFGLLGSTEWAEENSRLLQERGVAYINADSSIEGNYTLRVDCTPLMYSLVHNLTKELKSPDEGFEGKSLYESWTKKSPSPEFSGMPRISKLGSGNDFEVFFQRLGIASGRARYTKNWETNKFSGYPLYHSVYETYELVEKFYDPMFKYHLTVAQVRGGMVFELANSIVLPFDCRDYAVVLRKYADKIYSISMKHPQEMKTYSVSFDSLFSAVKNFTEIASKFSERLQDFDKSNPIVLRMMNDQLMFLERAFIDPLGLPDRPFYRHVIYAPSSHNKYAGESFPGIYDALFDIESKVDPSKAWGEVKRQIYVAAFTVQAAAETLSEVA

SMILES: O=C(O)CCC(OC(=O)NC(CCCCNC(=O)c1ccc(Br)cc1[18F])C(=O)O)C(=O)O (stereo not shown) [[^18F]23, 4-Bromo-2-[^18F]fluorobenzoyllysineoxypentanedioic acid (OPA) carbamate]
- PSMA+ PC3 PIP tumor uptake on small animal PET imaging ([1]; male SCID mice with PSMA+ PC3 PIP and PSMA– PC3 flu xenografts): Intense and selective radiotracer uptake
- uptake in salivary glands on imaging ([1]; mouse, in vivo): Neither [^18F]23 nor [^18F]24 demonstrated any uptake in salivary glands
- PIP:blood ratio ([2]; 0.5 h postinjection): 13 and 13.5
- PIP:flu ratio ([2]; 0.5 h postinjection): 28.7
- PIP:kidney ratio ([2]; 0.5 h postinjection): 0.5
- PIP:muscle ratio ([2]; 0.5 h postinjection): 93 and 93.3
- biodistribution, PC-3 PIP tumor ([2]; 0.5 h postinjection): 63 % ID/g and 63.4 ± 7.16 % ID/g
- biodistribution, PC-3 flu tumor ([2]; 0.5 h postinjection): 2.21 ± 0.19 % ID/g
- biodistribution, bladder ([2]; 0.5 h postinjection): 2.84 ± 0.65 % ID/g
- biodistribution, blood ([2]; 0.5 h postinjection): 4.69 ± 0.33 % ID/g
- biodistribution, bone ([2]; 0.5 h postinjection): 0.89 ± 0.14 % ID/g
- biodistribution, fat ([2]; 0.5 h postinjection): 1.02 ± 0.12 % ID/g
- biodistribution, heart ([2]; 0.5 h postinjection): 1.72 ± 0.31 % ID/g
- biodistribution, kidney ([2]; 0.5 h postinjection): 135 ± 23.0 % ID/g
- biodistribution, large intestine ([2]; 0.5 h postinjection): 1.35 ± 0.35 % ID/g
- biodistribution, liver ([2]; 0.5 h postinjection): 15.5 ± 1.57 % ID/g
- biodistribution, lung ([2]; 0.5 h postinjection): 4.59 ± 0.78 % ID/g
- biodistribution, muscle ([2]; 0.5 h postinjection): 0.68 ± 0.07 % ID/g
- biodistribution, pancreas ([2]; 0.5 h postinjection): 1.45 ± 0.15 % ID/g
- biodistribution, small intestine ([2]; 0.5 h postinjection): 1.51 ± 0.71 % ID/g
- biodistribution, spleen ([2]; 0.5 h postinjection): 19.9 ± 7.80 % ID/g
- biodistribution, stomach ([2]; 0.5 h postinjection): 1.08 ± 0.07 % ID/g
- PIP:blood ratio ([2]; 1 h postinjection): 40 and 40.3
- PIP:flu ratio ([2]; 1 h postinjection): 69.4
- PIP:kidney ratio ([2]; 1 h postinjection): 0.5
- PIP:muscle ratio ([2]; 1 h postinjection): 208 and 208.1
- biodistribution, PC-3 PIP tumor ([2]; 1 h postinjection): 64.5 ± 7.71 % ID/g
- biodistribution, PC-3 flu tumor ([2]; 1 h postinjection): 0.93 ± 0.19 % ID/g
- biodistribution, bladder ([2]; 1 h postinjection): 5.11 ± 3.57 % ID/g
- biodistribution, blood ([2]; 1 h postinjection): 1.60 ± 1.17 % ID/g
- biodistribution, bone ([2]; 1 h postinjection): 0.48 ± 0.17 % ID/g
- biodistribution, fat ([2]; 1 h postinjection): 0.79 ± 0.74 % ID/g
- biodistribution, heart ([2]; 1 h postinjection): 0.79 ± 0.14 % ID/g
- biodistribution, kidney ([2]; 1 h postinjection): 139 ± 23.7 % ID/g
- biodistribution, large intestine ([2]; 1 h postinjection): 0.71 ± 0.35 % ID/g
- biodistribution, liver ([2]; 1 h postinjection): 11.9 ± 2.95 % ID/g
- biodistribution, lung ([2]; 1 h postinjection): 2.62 ± 0.30 % ID/g
- biodistribution, muscle ([2]; 1 h postinjection): 0.31 ± 0.05 % ID/g
- biodistribution, pancreas ([2]; 1 h postinjection): 0.80 ± 0.21 % ID/g
- biodistribution, small intestine ([2]; 1 h postinjection): 1.67 ± 0.70 % ID/g
- biodistribution, spleen ([2]; 1 h postinjection): 9.62 ± 5.53 % ID/g
- biodistribution, stomach ([2]; 1 h postinjection): 0.67 ± 0.18 % ID/g
- PIP:blood ratio ([2]; 2 h postinjection): 148 and 147.6
- PIP:flu ratio ([2]; 2 h postinjection): 233.4
- PIP:kidney ratio ([2]; 2 h postinjection): 0.7
- PIP:muscle ratio ([2]; 2 h postinjection): 643 and 643.1
- biodistribution, PC-3 PIP tumor ([2]; 2 h postinjection): 90.0 ± 13.6 % ID/g
- biodistribution, PC-3 flu tumor ([2]; 2 h postinjection): 0.39 ± 0.01 % ID/g
- biodistribution, bladder ([2]; 2 h postinjection): 4.22 ± 1.58 % ID/g
- biodistribution, blood ([2]; 2 h postinjection): 0.61 ± 0.41 % ID/g
- biodistribution, bone ([2]; 2 h postinjection): 0.20 ± 0.03 % ID/g
- biodistribution, fat ([2]; 2 h postinjection): 0.88 ± 0.80 % ID/g
- biodistribution, heart ([2]; 2 h postinjection): 0.35 ± 0.07 % ID/g
- biodistribution, kidney ([2]; 2 h postinjection): 127 ± 37.1 % ID/g
- biodistribution, large intestine ([2]; 2 h postinjection): 0.51 ± 0.30 % ID/g
- biodistribution, liver ([2]; 2 h postinjection): 6.42 ± 1.06 % ID/g
- biodistribution, lung ([2]; 2 h postinjection): 1.21 ± 0.14 % ID/g
- biodistribution, muscle ([2]; 2 h postinjection): 0.14 ± 0.02 % ID/g
- biodistribution, pancreas ([2]; 2 h postinjection): 0.37 ± 0.07 % ID/g
- biodistribution, small intestine ([2]; 2 h postinjection): 0.52 ± 0.17 % ID/g
- biodistribution, spleen ([2]; 2 h postinjection): 5.69 ± 2.14 % ID/g
- biodistribution, stomach ([2]; 2 h postinjection): 0.67 ± 0.72 % ID/g
- PIP:blood ratio ([2]; 4 h postinjection): 240 and 240.1
- PIP:flu ratio ([2]; 4 h postinjection): 461.5
- PIP:kidney ratio ([2]; 4 h postinjection): 1.4
- PIP:muscle ratio ([2]; 4 h postinjection): 792 and 791.9
- biodistribution, PC-3 PIP tumor ([2]; 4 h postinjection): 74 % ID/g and 74.4 ± 9.19 % ID/g
- biodistribution, PC-3 flu tumor ([2]; 4 h postinjection): 0.16 ± 0.03 % ID/g
- biodistribution, bladder ([2]; 4 h postinjection): 3.30 ± 3.03 % ID/g
- biodistribution, blood ([2]; 4 h postinjection): 0.31 ± 0.09 % ID/g
- biodistribution, bone ([2]; 4 h postinjection): 0.09 ± 0.05 % ID/g
- biodistribution, fat ([2]; 4 h postinjection): 0.53 ± 0.27 % ID/g
- biodistribution, heart ([2]; 4 h postinjection): 0.14 ± 0.08 % ID/g
- biodistribution, kidney ([2]; 4 h postinjection): 54.5 ± 22.2 % ID/g
- biodistribution, large intestine ([2]; 4 h postinjection): 0.81 ± 0.15 % ID/g
- biodistribution, liver ([2]; 4 h postinjection): 2.95 ± 1.97 % ID/g
- biodistribution, lung ([2]; 4 h postinjection): 0.58 ± 0.32 % ID/g
- biodistribution, muscle ([2]; 4 h postinjection): 0.09 ± 0.07 % ID/g
- biodistribution, pancreas ([2]; 4 h postinjection): 0.13 ± 0.03 % ID/g
- biodistribution, small intestine ([2]; 4 h postinjection): 0.23 ± 0.05 % ID/g
- biodistribution, spleen ([2]; 4 h postinjection): 1.68 ± 1.03 % ID/g
- biodistribution, stomach ([2]; 4 h postinjection): 0.12 ± 0.07 % ID/g
- tumor/kidney ratio ([2]; at 2–4 h): approximately 1
- PSMA– PC3 flu tumor uptake ([2]; mouse, in vivo): no specific uptake
- defluorination in vivo (from bone uptake) ([2]; mouse, in vivo): lack of significant defluorination in vivo

SMILES: O=C(O)CC[C@H](OC(=O)N[C@@H](CCCCNC(=O)c1ccc(F)cc1)C(=O)O)C(=O)O [compound 13, (S)-2-((((S)-1-Carboxy-5-(4-fluorobenzamido)pentyl)-carbamoyl)oxy)pentanedioic Acid]
- reduction in binding affinity compared to 9 (PSMA): 30 fold
- Ki (PSMA; Ki): 9.2 nM

SMILES: O=C(O)CC[C@H](OC(=O)N[C@@H](CCCCNC(=O)c1ccc(Br)cc1F)C(=O)O)C(=O)O [compound 23, (S)-2-((((S)-5-(4-Bromo-2-fluorobenzamido)-1-carboxypentyl)carbamoyl)oxy)pentanedioic Acid]
- decrease in potency compared with the corresponding ureas 26 and 27 (PSMA): < 10 fold
- Ki (PSMA; Ki): 0.11 nM

SMILES: O=C(O)CC[C@H](NC(=O)N[C@@H](CCCCNC(=O)c1ccc(I)cc1F)C(=O)O)C(=O)O [compound 27, (S)-2-(3-((S)-5-(4-Iodo-2-fluorobenzamido)-1-carboxypentyl)ureido)pentanedioic Acid]
- Ki (PSMA; Ki): 0.023 nM and 0.02 nM

SMILES: O=C(O)CC[C@H](NC(=O)O[C@@H](CCCCNC(=O)c1ccc(F)cc1)C(=O)O)C(=O)O [compound 12, (S)-2-(((((S)-1-Carboxy-5-(4-fluorobenzamido)pentyl)oxy)-carbonyl)amino)pentanedioic Acid]
- reduction in binding affinity compared to 9 (PSMA): more than 150 fold

SMILES: O=C(O)CC[C@H](OC(=O)N[C@@H](CCCCNC(=O)c1ccc(I)cc1F)C(=O)O)C(=O)O [compound 24]
- decrease in potency compared with the corresponding ureas 26 and 27 (PSMA): < 10 fold
- Ki (PSMA): 0.21 nM

SMILES: O=C(O)CC[C@H](NC(=O)N[C@@H](CCCCNC(=O)c1ccc(Br)cc1F)C(=O)O)C(=O)O [compound 26, (S)-2-(3-((S)-5-(4-Bromo-2-fluorobenzamido)-1-carboxypentyl)ureido)pentanedioic Acid]
- Ki (PSMA; Ki): 0.036 nM and 0.04 nM
